Key:
[1] = tested on: IMR5 cells; experiment: BrdU/PI flow cytometry, cell cycle distribution of IMR5 cells; assay type: cell-based, human; details: IMR5 cells without ectopic AURORA-A, 1 µM, 18 hours
Outline: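 Cells were pulsed with 10 µM BrdU for 1 h, washed in ice-cold PBS and fixed overnight in 80% ethanol at −20 °C. After a 1% BSA/PBS-T wash, they were stained 30 min at 37 °C with RNase A (24 µg/ml) and propidium iodide (54 µM), then analysed by flow cytometry. For IMR5, the EtOH-treated cells of the doxycycline-inducible line served as the non-overexpressing cells.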

[2] = molecular target: T1, AURORA-A^Imut (Homo sapiens, UniProt O14965, A267W/E239R/F157E/I158E/I57V/K153E/K156E/K224E/P191W/R137E/R189E/R375E/S266W); experiment: Depletion of AURORA-A interface mutant in MV4-11 cells; assay type: cell-based; details: 12 mutated amino acids in the presumed interface with CEREBLON
T1 sequence (O14965 1-403 I57V/R137E/K153E/K156E/F157E/I158E/R189E/P191W/K224E/E239R/S266W/A267W/R375E): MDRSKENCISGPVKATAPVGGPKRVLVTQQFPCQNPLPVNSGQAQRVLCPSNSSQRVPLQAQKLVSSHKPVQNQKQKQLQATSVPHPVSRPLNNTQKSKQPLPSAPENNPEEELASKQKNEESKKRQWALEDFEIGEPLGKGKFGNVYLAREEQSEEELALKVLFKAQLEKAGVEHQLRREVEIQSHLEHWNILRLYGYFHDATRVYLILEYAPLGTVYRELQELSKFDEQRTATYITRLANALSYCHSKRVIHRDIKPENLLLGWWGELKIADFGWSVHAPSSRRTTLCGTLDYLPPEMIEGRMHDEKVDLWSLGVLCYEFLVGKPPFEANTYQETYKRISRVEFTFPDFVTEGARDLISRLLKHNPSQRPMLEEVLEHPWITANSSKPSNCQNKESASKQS
Outline: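 HiBiT-tagged wild-type or mutant AURORA-A was expressed stably in MV4-11 cells (infected twice, 24 h apart, selected 72 h after infection). Cells were exposed to serial dilutions of the test compound for 6 h and lysed with lytic detection reagent containing the LgBiT fragment. Luminescence was then read. DC50 and DCmax were derived from the concentration–response data.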

[3] = molecular target: AURORA-A-CEREBLON complex (Homo sapiens, UniProt O14965+Q96SW2); experiment: HA immunoprecipitation of AURORA-A, co-precipitated CEREBLON; assay type: binding; details: MV4-11 cell extracts, 0.5 µM degrader
Sequence of AURORA-A-CEREBLON complex (O14965 whole entry): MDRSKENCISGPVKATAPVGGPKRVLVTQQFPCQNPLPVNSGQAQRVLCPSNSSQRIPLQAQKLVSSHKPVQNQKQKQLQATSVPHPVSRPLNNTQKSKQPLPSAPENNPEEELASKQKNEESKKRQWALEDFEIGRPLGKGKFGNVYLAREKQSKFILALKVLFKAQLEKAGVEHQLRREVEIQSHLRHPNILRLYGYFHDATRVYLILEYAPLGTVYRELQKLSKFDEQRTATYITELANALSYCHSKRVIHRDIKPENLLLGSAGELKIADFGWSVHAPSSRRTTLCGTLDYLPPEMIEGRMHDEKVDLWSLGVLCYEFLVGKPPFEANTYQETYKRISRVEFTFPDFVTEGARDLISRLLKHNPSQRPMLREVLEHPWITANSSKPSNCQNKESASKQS
Sequence of AURORA-A-CEREBLON complex (Q96SW2 whole entry): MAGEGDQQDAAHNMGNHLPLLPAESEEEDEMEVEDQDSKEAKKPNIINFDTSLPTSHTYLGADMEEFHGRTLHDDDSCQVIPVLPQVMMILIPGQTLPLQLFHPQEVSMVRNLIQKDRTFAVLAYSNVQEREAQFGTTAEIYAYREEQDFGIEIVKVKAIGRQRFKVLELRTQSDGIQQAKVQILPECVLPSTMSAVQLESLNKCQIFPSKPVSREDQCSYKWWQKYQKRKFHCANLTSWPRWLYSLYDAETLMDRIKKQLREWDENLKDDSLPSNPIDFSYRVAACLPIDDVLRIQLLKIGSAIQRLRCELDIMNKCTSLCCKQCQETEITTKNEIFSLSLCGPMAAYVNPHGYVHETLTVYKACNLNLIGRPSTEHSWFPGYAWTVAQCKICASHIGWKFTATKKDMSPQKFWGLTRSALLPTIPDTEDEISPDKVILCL
Sequence of AURORA-A-CEREBLON complex (Q16531 whole entry partner): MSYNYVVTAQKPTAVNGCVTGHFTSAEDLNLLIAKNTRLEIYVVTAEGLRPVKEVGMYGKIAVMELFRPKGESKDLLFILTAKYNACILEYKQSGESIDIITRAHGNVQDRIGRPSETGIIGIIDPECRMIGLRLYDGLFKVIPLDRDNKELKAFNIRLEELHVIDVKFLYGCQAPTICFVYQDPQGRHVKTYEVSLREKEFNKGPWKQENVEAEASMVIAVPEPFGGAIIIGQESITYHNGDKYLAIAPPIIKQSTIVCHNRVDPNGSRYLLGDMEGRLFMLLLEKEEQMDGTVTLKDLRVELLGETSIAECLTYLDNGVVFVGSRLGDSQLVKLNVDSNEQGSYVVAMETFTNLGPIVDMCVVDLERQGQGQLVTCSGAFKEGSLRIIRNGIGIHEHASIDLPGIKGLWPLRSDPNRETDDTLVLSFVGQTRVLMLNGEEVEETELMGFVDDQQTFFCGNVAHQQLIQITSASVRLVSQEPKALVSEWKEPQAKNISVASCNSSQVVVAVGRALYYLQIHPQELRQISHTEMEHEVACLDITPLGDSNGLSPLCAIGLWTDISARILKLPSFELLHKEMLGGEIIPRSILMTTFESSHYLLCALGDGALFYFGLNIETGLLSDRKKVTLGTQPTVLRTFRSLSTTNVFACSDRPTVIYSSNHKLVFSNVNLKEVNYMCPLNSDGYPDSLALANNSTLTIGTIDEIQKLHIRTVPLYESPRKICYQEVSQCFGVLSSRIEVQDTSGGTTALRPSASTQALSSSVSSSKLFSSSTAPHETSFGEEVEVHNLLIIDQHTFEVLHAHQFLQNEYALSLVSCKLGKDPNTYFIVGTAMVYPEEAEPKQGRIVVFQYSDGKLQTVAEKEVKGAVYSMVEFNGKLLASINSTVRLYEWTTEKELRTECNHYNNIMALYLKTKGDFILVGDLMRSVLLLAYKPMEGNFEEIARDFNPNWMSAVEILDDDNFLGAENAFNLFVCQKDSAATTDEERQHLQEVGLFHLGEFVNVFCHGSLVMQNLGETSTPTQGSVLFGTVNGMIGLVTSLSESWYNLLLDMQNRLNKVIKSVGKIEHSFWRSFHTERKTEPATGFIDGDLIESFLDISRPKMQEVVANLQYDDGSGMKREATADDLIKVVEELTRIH

Compound: COc1cc(Nc2ncc3c(n2)-c2ccc(Cl)cc2C(c2c(F)cccc2OC)=NC3)ccc1C(=O)NCCOCCOCCNC(=O)COc1cccc2c1C(=O)N(C1CCC(=O)NC1=O)C2=O (stereo not drawn) [JB170]
- cell cycle distribution [1]: induced an accumulation of BrdU-negative cells in S-phase, but did not induce G2/M arrest
- JB170-mediated depletion of AURORA-A^Imut [2]: not depleted
- CEREBLON co-precipitation with HA-tagged AURORA-A [3]: efficient CEREBLON co-precipitation

From PMC7610535 (Nature chemical biology, 2020)
